Values joined by “and” are separate entries in the source; they are usually repeats but may differ in a detail not shown here. Equal values may be shown once.
Columns and labels:
[1] = tested on: Mus musculus; assay: Compound was evaluated for anticonvulsant activity by maximal electroshock assay(MES) in mice after ip administration; 13-19; type: functional
Outline: (§1)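 Male Hilltop ICR-derived mice (19-30 g), groups of 8-10, dosed ip with compound or aqueous vehicle. After 15 min pretreatment, a transcorneal 60-Hz, 50 mA shock was given for 0.2 s. Just before the shock, each mouse was tested on a horizontal wire (10 s). Quantal data were analysed by Litchfield-Wilcoxon to give ED50 with 95% confidence limits.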

[2] = tested on: Mus musculus; assay: Dose of compound causing a neurological deficit in 50% of mice after ip administration; 25-30; type: functional
Outline: (§2)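 Traction test in male Hilltop ICR-derived mice (19-30 g, groups of 8-10) just before electroshock, 15 min after ip or 30 min after oral dosing. Mice placed on a 16-gauge, 65-cm copper wire 40 cm above the table; deficit scored as failure to stay on for 10 s. ND50 with 95% limits by Litchfield-Wilcoxon.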

[3] = tested on: Mus musculus; assay: Protective index is defined as ND50 (i.p.) divided by MES ED50(i.p.); type: functional
Outline: (§3)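 Ratio of ND50 from the wire traction test to MES ED50, both measured by the same route (ip or oral) in the same animals. Quantal dose-response data for each were evaluated by Litchfield-Wilcoxon.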

[4] = tested on: Mus musculus; assay: Dose causing a neurological deficit in 50% of mice after ip administration.; type: functional; outline: as §2
[5] = tested on: Mus musculus; assay: compound was evaluated for anticonvulsant activity by maximal electroshock assay(MES) in mice after ip administration.; type: functional
Outline: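 Male Hilltop ICR-derived mice, 19-30 g, groups of 8-10, given compound or aqueous vehicle […] before transcorneal electroshock (50 mA, 60 Hz, 0.2 s). Shock delivered after the traction test. ED50 with 95% confidence limits estimated from quantal data by Litchfield-Wilcoxon.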

[6] = tested on: Mus musculus; assay: Compound was evaluated for anticonvulsant activity by maximal electroshock assay(MES) in mice after po administration; 34-89; type: functional
Outline: (§4)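 Male Hilltop ICR-derived mice (19-30 g), groups of 8-10, given compound or aqueous vehicle orally. The transcorneal 60-Hz shock (50 mA, 0.2 s) followed a 30 min pretreatment and a wire-hang neurological check (10 s). ED50 and 95% confidence limits were obtained from quantal data by the Litchfield-Wilcoxon method.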

[7] = tested on: Mus musculus; assay: Dose of compound causing a neurological deficit in 50% of mice after ip administration; 20-35; type: functional; outline: as §2
[8] = tested on: Mus musculus; assay: Dose causing a neurological deficit in 50% of mice following p.o. administration.; type: functional; outline: as §2
[9] = tested on: Mus musculus; assay: Protective index defined as ND50 (p.o.) divided by MES ED50(op); type: functional; outline: as §3
[10] = tested on: Mus musculus; assay: Dose of compound causing a neurological deficit in 50% of mice after ip administration; 71-111; type: functional; outline: as §2
[11] = tested on: Mus musculus; assay: Compound was evaluated for anticonvulsant activity by maximal electroshock assay(MES) in mice after ip administration; 18-28; type: functional; outline: as §1
[12] = tested on: Mus musculus; assay: Compound was evaluated for anticonvulsant activity by maximal electroshock assay(MES) in mice after ip administration; 38-55; type: functional; outline: as §1
[13] = tested on: Mus musculus; assay: Dose of compound causing a neurological deficit in 50% of mice after ip administration; 71-93; type: functional; outline: as §2
[14] = tested on: Mus musculus; assay: Compound was evaluated for anticonvulsant activity by maximal electroshock assay(MES) in mice after po administration; 55-103; type: functional; outline: as §4
[15] = tested on: Mus musculus; assay: Compound was evaluated for anticonvulsant activity by maximal electroshock assay(MES) in mice after ip administration; 20-28; type: functional; outline: as §1
[16] = Lethal dose was measured in mice after ip administration.; type: toxicity, organism-based; conditions: mouse, in vivo
Outline: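 Male Simonsen ICR-derived mice (16-24 g), groups of three, given compound ip in increasing doses within a behavioral screen. Deaths counted on day 5, and LD50 estimated from 5-day survival. Quantal data analysed by the Litchfield-Wilcoxon method.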

[17] = tested on: Mus musculus; assay: Compound was evaluated for anticonvulsant activity by maximal electroshock assay(MES) in mice after po administration; 29-53; type: functional; outline: as §4
[18] = tested on: Mus musculus; assay: Compound was evaluated for anticonvulsant activity by maximal electroshock assay(MES) in mice after ip administration; 12-15; type: functional; outline: as §1
[19] = tested on: Mus musculus; assay: Dose of compound causing a neurological deficit in 50% of mice after ip administration; 61-69; type: functional; outline: as §2
[20] = tested on: Rattus norvegicus; assay: Compound was evaluated for anticonvulsant activity by maximal electroshock assay(MES) in rat after ip administration; 1.2-6.2; type: functional
[21] = tested on: Rattus norvegicus; assay: Dose of compound causing a neurological deficit in 50% of rat after ip administration; 35-83; type: functional
Outline: (§5)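 Rats (Simonsen Sprague-Dawley-derived, 80-110 g, groups of 8-10) placed on a suspended 16-gauge, 65-cm copper wire just before electroshock. Deficit scored as inability to remain for 8 s. Pretreatment was 15 min ip or 30 min oral. Quantal data analysed by Litchfield-Wilcoxon to give ND50 with 95% limits.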

[22] = tested on: Mus musculus; assay: Compound was evaluated for anticonvulsant activity by maximal electroshock assay(MES) in mice after po administration; 55-105; type: functional; outline: as §4
[23] = tested on: Mus musculus; assay: Dose of compound causing a neurological deficit in 50% of mice after ip administration; 53-96; type: functional; outline: as §2
[24] = tested on: Mus musculus; assay: Compound was evaluated for anticonvulsant activity by maximal electroshock assay(MES) in mice after ip administration; 18-25; type: functional; outline: as §1
[25] = tested on: Rattus norvegicus; assay: Compound was evaluated for anticonvulsant activity by maximal electroshock assay(MES) in rat after po administration; 31-105; type: functional
Outline: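 Male Simonsen Sprague-Dawley-derived rats, 80-110 g, groups of 8-10, dosed with compound or aqueous vehicle; pretreatment 15 min after ip or 30 min after oral dosing. Transcorneal electroshock, 150 mA, 60 Hz, 0.2 s, given after the wire test. ED50 with 95% confidence limits from quantal data by Litchfield-Wilcoxon.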

[26] = tested on: Rattus norvegicus; assay: Dose of compound causing a neurological deficit in 50% of rat after po administration.; type: functional; outline: as §5
[27] = tested on: Mus musculus; assay: Compound was evaluated for anticonvulsant activity by maximal electroshock assay(MES) in mice after po administration.; type: functional; outline: as §4
[28] = tested on: Mus musculus; assay: Compound was evaluated for anticonvulsant activity by maximal electroshock assay(MES) in mice after ip administration; 20-42; type: functional; outline: as §1
[29] = tested on: Mus musculus; assay: Compound was evaluated for anticonvulsant activity by maximal electroshock assay(MES) in mice after po administration; 69-90; type: functional; outline: as §4
[30] = tested on: Mus musculus; assay: Compound was evaluated for anticonvulsant activity by maximal electroshock assay(MES) in mice after ip administration; 13-43; type: functional; outline: as §1
[31] = tested on: Mus musculus; assay: Compound was evaluated for anticonvulsant activity by maximal electroshock assay(MES) in mice after ip administration; 62-102; type: functional; outline: as §1

Structure (SMILES): CCCCOC(Cn1ccnc1)c1cccc2ccccc12 (stereo not drawn)
- ED50 [1]: 16 mg/kg
- ND50 [2]: 27 mg/kg
- PI [3]: 1.7

Structure (SMILES): COC(Cn1ccnc1)(OC)c1ccc2ccccc2c1
- ND50 [4]: >40 mg/kg
- ED50 [5]: > 40 mg/kg

Structure (SMILES): CC1CCOC(Cn2ccnc2)(c2ccc3ccccc3c2)O1 (stereo not drawn)
- ED50 [6]: 56 mg/kg
- ND50 [7]: 26 mg/kg
- ND50 [8]: >100 mg/kg
- PI [9]: >1.8
- PI [3]: 1.4

Structure (SMILES): CCC(=O)OC(Cn1ccnc1)c1ccc2ccccc2c1.Cl (stereo not drawn)
- ND50 [10]: 83 mg/kg
- ED50 [11]: 23 mg/kg
- PI [3]: 3.6

Structure (SMILES): Cl.Clc1ccc(OC(Cn2ccnc2)c2ccc3ccccc3c2)cc1 (stereo not drawn)
- ED50 [12]: 46 mg/kg
- ND50 [13]: 82 mg/kg
- PI [3]: 1.8

Structure (SMILES): Cc1ccc2cc(C(=O)Cn3ccnc3)ccc2c1.Cl
- ED50 [14]: 76 mg/kg
- ND50 [4]: >100 mg/kg
- ND50 [8]: >150 mg/kg
- ED50 [15]: 24 mg/kg
- LD50 [16]: > 100 mg/kg
- PI [9]: >2
- PI [3]: >4.3

Structure (SMILES): Br.CCc1ccc2cccc(C(=O)Cn3ccnc3)c2c1
- ED50 [17]: 40 mg/kg
- ED50 [18]: 13 mg/kg
- ND50 [19]: 65 mg/kg
- ND50 [8]: >100 mg/kg
- ED50 [20]: 3.1 mg/kg
- ND50 [21]: 53 mg/kg
- PI [9]: >2.5

Structure (SMILES): Cc1ccc2cccc(C(=O)Cn3ccnc3)c2c1.Cl
- ED50 [22]: 74 mg/kg
- ND50 [23]: 73 mg/kg
- ND50 [8]: >300 mg/kg
- ED50 [24]: 22 mg/kg
- ED50 [25]: 52 mg/kg
- ND50 [26]: >100 mg/kg
- PI [9]: >4.1 and >1.9
- PI [3]: 3.3

Structure (SMILES): COc1ccc2cc(C(=O)Cn3ccnc3)ccc2c1.Cl
- ED50 [27]: > 100 mg/kg
- ED50 [28]: 31 mg/kg
- ND50 [4]: >100 mg/kg
- ND50 [8]: >100 mg/kg
- LD50 [16]: > 100 mg/kg
- PI [3]: >3.3

Structure (SMILES): Cc1cc2ccc(C(=O)Cn3ccnc3)cc2cc1C.Cl
- ED50 [29]: 78 mg/kg
- ED50 [30]: 25 mg/kg
- ND50 [4]: >100 mg/kg
- ND50 [8]: >100 mg/kg
- PI [9]: >1.3
- PI [3]: >4

Structure (SMILES): COc1cc2cccc(C(=O)Cn3ccnc3)c2cc1OC.Cl
- ED50 [31]: 79 mg/kg
- ND50 [4]: >100 mg/kg
- PI [3]: >1.3

Reference: ChEMBL document CHEMBL1121883, “1-(Naphthylalkyl)-1H-imidazole derivatives, a new class of anticonvulsant agents” (J Med Chem, 1981)
